Measurements from ChEMBL document CHEMBL1131544, “Synthesis and antioxidant activity of novel amphipathic derivatives of tea polyphenol” (Bioorg Med Chem Lett, 1998).

Key:
Assay type in all cases: functional
[1] = Inhibitory activity against lipid peroxidation of egg-phosphatidylcholine (PC) liposome caused by water-soluble radical initiator [2,2'-azobis(2-amidinopropane) dihydrochloride] (AAPH)
How it was run: (§1)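 Egg PC liposome peroxidation driven by water-soluble initiator AAPH (0.21 M aqueous stock, 150 µl) with sample in DMSO; 37°C for 20 min, capped tube. TBA reagent (0.375% TBA, 15% TCA, 0.25 N HCl) added, 100°C 15 min, cooled, spun; thiobarbituric acid reactive substances measured at 535 nm to give IC50.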

[2] = Inhibitory activity against lipid peroxidation of egg-phosphatidylcholine (PC) liposome caused by lipid-soluble radical initiator [2,2'-azobis(2,4- dimethylvaleronitrile] (AMVN)
How it was run: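 Egg PC liposomes (0.65 ml) incubated with sample in DMSO plus AMVN (8 mM DMSO stock) and water, 37°C, 20 min, capped tube. Stopped with thiobarbituric acid/trichloroacetic acid/HCl, heated 100°C 15 min, ice-cooled, centrifuged; TBARS in supernatant read at 535 nm. IC50 against lipid peroxidation.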

[3] = Inhibitory activity against lipid peroxidation of egg-phosphatidylcholine (PC) liposome caused by water-soluble radical initiator [2,2'-azobis(2-amidinopropane) dihydrochloride] (AAPH); strongly aggregated and precipitated the lipids, hence not eva luated; how it was run: as §1

Row | SMILES | IC50 [1] [µM] | IC50 [2] [µM] | IC50 [3]
1 | O=C(O[C@H]1[C@@H](c2cc(O)c(O)c(O)c2)Oc2cc(O)cc(O)c2[C@@H]1SCCO)c1cc(O)c(O)c(O)c1 | 20.5 | > 500 | 
2 | C=CCSCc1c(O)c(CSCC=C)c2c(c1O)C[C@@H](OC(=O)c1cc(O)c(O)c(O)c1)[C@@H](c1cc(O)c(O)c(O)c1)O2 | 11.6 | > 500 | 
3 | O=C(O[C@@H]1Cc2c(O)c(CSCc3ccccc3)c(O)c(CSCc3ccccc3)c2O[C@@H]1c1cc(O)c(O)c(O)c1)c1cc(O)c(O)c(O)c1 | 9.6 | 432 | 
4 | CCCCCCCCCCCCCCCCCCNC(=O)Oc1c(O)cc(C(=O)O[C@@H]2Cc3c(O)cc(O)cc3O[C@@H]2c2cc(O)c(O)c(O)c2)cc1O | 24.6 | 22.1 | 
5 | CCCCCCCCOC(=O)c1cc(O)c(O)c(O)c1 [OCTYL_GALLATE] | 18.6 | 188 | 
6 | O=C(O[C@@H]1Cc2c(O)cc(O)cc2O[C@@H]1c1cc(O)c(O)c(O)c1)c1cc(O)c(O)c(O)c1 [EPIGALOCATECHIN GALLATE] | 20.8 | > 500 | 

More lines, now with the values ahead:

Row | IC50 [1] [µM] | IC50 [2] [µM] | IC50 [3] | SMILES
7 | 40.3 | 5.9 |  | Cc1c(C)c2c(c(C)c1O)CC[C@@](C)(CCC[C@H](C)CCC[C@H](C)CCCC(C)C)O2 [ALPHA-TOCOPHEROL]
8 | 12 | > 500 |  | COC(=O)CSCc1c(O)c(CSCC(=O)OC)c2c(c1O)C[C@@H](OC(=O)c1cc(O)c(O)c(O)c1)[C@@H](c1cc(O)c(O)c(O)c1)O2
9 | 7.9 | 60 |  | CCCCCCCCSCc1c(O)c(CSCCCCCCCC)c2c(c1O)C[C@@H](OC(=O)c1cc(O)c(O)c(O)c1)[C@@H](c1cc(O)c(O)c(O)c1)O2
10 |  |  | No effect | CCCCCCCCCCCCCCCCSCc1c(O)c(CSCCCCCCCCCCCCCCCC)c2c(c1O)C[C@@H](OC(=O)c1cc(O)c(O)c(O)c1)[C@@H](c1cc(O)c(O)c(O)c1)O2
11 | 8.8 | 60.8 |  | CCCCCCCCSCc1c(O)c(CSCCCCCCCC)c2c(c1O)[C@H](SCCO)[C@@H](OC(=O)c1cc(O)c(O)c(O)c1)[C@@H](c1cc(O)c(O)c(O)c1)O2
12 |  |  | No effect | CCCCCCCCCCCCCCCCCCSCc1c(O)c(CSCCCCCCCCCCCCCCCCCC)c2c(c1O)C[C@@H](OC(=O)c1cc(O)c(O)c(O)c1)[C@@H](c1cc(O)c(O)c(O)c1)O2
13 | 135 | 19.4 |  | CCCCCCCCSCc1c(O)c(CSCCCCCCCC)c2c(c1O)[C@H](SCCCCCCCC)[C@@H](OC(=O)c1cc(O)c(O)c(O)c1)[C@@H](c1cc(O)c(O)c(O)c1)O2
